Compound activity from PubChem BioAssay.
TPT1 inhibitor – blocks Candida albicans tRNA 2'-phosphotransferase. recombinant caTPT1, FP RNA substrate dephosphorylation. inhibition, % at 5 µM. 0.81% of 300,000 active. AID 1962;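 active = inhibition above the mean of all tested compounds plus 3 SD, set per screening campaign, cut at about 24% in these data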;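 also: plate controls were DMSO alone for no effect and ferristatin control at 100 nM for full effect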
CSN deneddyl inh – inhibitors of human CSN-mediated cullin deneddylation; Q92905; Purified CSN, SCF-Nedd8-OG deneddylation, fluorescence polarization; inhibition, % at 12.5 µM; 0.38% of 360,000 active; AID 651999;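 active = pattern-corrected inhibition above about 35%, with an unprinted fluorescence ratio check between 0.5 and 1.5, limit read from the data, passing the limit was not always enough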;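 also: 0% = enzyme with substrate and 100% = substrate without enzyme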
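Detection – fluorescence polarization · System – HEK293T-derived human Csn5 enzyme · Controls – substrate-only high control, full reaction low control · Timing – 90 min, room temperature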
Rpn11 inh – Rpn11 (human) deubiquitinase inhibition | human 26S proteasome, Ub4-pepOG fluorescence polarization; 20S core pre-blocked with epoxomicin | O00487 | AID 588493 | inhibition, % at 20 µM | 0.59% of 360,000 active;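 active = inhibition at 20 µM, scaled to each plate's controls, above about 33%, limit read from the data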
HNF4A DNA FP – change in binding of human HNF4 alpha to DNA | P41235 | HNF4a-FITC DNA binding, fluorescence polarization, 1 h | activity change, % at 10 µM | 0.3% of 360,000 active | AID 1224865; in the data active = activity change above about 30%, passing the limit was not always enough
Target sequence (P41235 whole entry, looked up): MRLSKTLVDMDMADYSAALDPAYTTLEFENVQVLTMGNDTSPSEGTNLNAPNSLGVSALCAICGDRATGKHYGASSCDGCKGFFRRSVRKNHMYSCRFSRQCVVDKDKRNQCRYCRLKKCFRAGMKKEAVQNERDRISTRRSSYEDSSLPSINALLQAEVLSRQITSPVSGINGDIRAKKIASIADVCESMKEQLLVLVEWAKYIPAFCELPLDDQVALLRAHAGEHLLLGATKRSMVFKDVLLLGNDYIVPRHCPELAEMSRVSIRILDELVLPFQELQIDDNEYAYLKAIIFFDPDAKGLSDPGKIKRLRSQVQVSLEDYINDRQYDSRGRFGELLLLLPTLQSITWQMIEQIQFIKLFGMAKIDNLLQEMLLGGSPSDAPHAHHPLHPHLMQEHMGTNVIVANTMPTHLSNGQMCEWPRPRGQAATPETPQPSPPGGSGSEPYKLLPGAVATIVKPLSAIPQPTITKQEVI
TPT1 inh confirm – confirmation of Candida albicans TPT1 inhibitors | shares compounds with TPT1 inhibitor | recombinant caTPT1, fluorescence polarization, RNase T1 coupled | inhibition, % at 5 µM | 74% of 2,400 active;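 active = inhibition above the primary screen limit, the mean inhibition of all tested compounds plus 3 SD, cut at about 25% in these data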
RNase T1 counter – counter-screen for TPT1 inhibitors: inhibitors of Aspergillus oryzae RNase T1; shares compounds with TPT1 inhibitor; inhibition, % at 5 µM; 83% of 2,400 active; RNase T1 cleavage, fluorescence polarization, 1536-well;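 active = inhibition above the solvent-only control well mean plus 3 SD, limit set per screening run, cut at about 23% in these data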;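 also: plate controls were DMSO wells with enzyme for no effect and wells without RNase T1 for full effect; inhibitors block cleavage so intact labeled substrate keeps polarization high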
Target sequence (P00651 whole entry, looked up): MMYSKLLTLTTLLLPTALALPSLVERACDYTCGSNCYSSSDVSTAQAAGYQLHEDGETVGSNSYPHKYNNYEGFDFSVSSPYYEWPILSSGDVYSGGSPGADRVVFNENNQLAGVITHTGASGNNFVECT
Numbers without * were called inactive. Most compounds without a hit are left out; they make up all but 1.5% or so of the library.

O=C(OCCc1cc2ccccc2c(=O)o1)c1ccco1 was read as CSN deneddyl inh -1, Rpn11 inh -2 and HNF4A DNA FP 0.
CN(Cc1ccccc1F)c1cc2c(c3c1ccn3C)C1CCC2C1 (centres undefined) was read as CSN deneddyl inh 0, Rpn11 inh -4 and HNF4A DNA FP -1.
For CC(C)(C)OC(=O)CN1C(=O)S/C(=C\c2ccc(-c3cccc(C(=O)O)c3)o2)C1=O the results were TPT1 inhibitor 5.
Screening CCCCN1C(=O)C2Cc3c([nH]c4ccccc34)CN2C1=S (centres undefined) returned TPT1 inhibitor 25*, CSN deneddyl inh 14, Rpn11 inh 40, HNF4A DNA FP -21, TPT1 inh confirm 24 and RNase T1 counter 38*.
For NC(=O)c1c(NC(=O)c2ccc(S(=O)(=O)N3CCOCC3)cc2)sc2c1CCCCC2 the results were TPT1 inhibitor -2, CSN deneddyl inh 1, Rpn11 inh 3 and HNF4A DNA FP -3.
O=c1[nH]c(C2CCN(S(=O)(=O)c3ccccc3)CC2)nc2c1nnn2Cc1c(F)cccc1Cl was read as TPT1 inhibitor -3, CSN deneddyl inh 2, Rpn11 inh -12 and HNF4A DNA FP 2.
For COc1ccc2cc(C(=O)N/N=C/c3sc4ccccc4c3O)ccc2c1 the results were TPT1 inhibitor 136*, CSN deneddyl inh 66, HNF4A DNA FP 133, TPT1 inh confirm 135* and RNase T1 counter 126*.
Screening Oc1cccc(Nc2c3ccccc3nc3ccccc23)c1 returned TPT1 inhibitor 54*, CSN deneddyl inh -5, Rpn11 inh -17, HNF4A DNA FP -3, TPT1 inh confirm 4 and RNase T1 counter 11.
Screening CN1CCc2c(sc(NC(=O)c3ccc(S(=O)(=O)N4CCc5ccccc54)cc3)c2C(N)=O)C1 returned TPT1 inhibitor 34*, TPT1 inh confirm 51* and RNase T1 counter 63*.
`CCC(=O)c1ccc(OCC(=O)OC(C)C(=O)N2CCc3ccccc32)cc1` (centres undefined) gave TPT1 inhibitor -3, CSN deneddyl inh 5, Rpn11 inh 0 and HNF4A DNA FP -1.
`Cc1ccccc1C(=O)N1CCC(C(=O)NN2C(=O)NC3(CCCCC3)C2=O)CC1` gave CSN deneddyl inh -6, Rpn11 inh 3 and HNF4A DNA FP 3.
`Cc1cccc2cc(/C=N/Nc3ccc(C(=O)O)cc3)c(Cl)nc12` gave TPT1 inhibitor 25*, CSN deneddyl inh 4, Rpn11 inh 32, HNF4A DNA FP 11, TPT1 inh confirm 42* and RNase T1 counter 54*.
Screening Oc1c(Cl)cc(Cl)cc1/C=C/c1ccc2cccc(O)c2n1 returned TPT1 inhibitor 56*, CSN deneddyl inh 32, HNF4A DNA FP 10, TPT1 inh confirm 51* and RNase T1 counter 59*.
For CC(C)(C)c1cnnn1-c1ccc(/C=N/Nc2ccc([N+](=O)[O-])cc2)cc1 the results were TPT1 inhibitor 26*, CSN deneddyl inh 1, Rpn11 inh 31, HNF4A DNA FP 12, TPT1 inh confirm 40* and RNase T1 counter 53*.
Screening N=c1oc2cc(O)ccc2cc1C(=O)Nc1ccccn1 returned TPT1 inhibitor 29*, TPT1 inh confirm -19 and RNase T1 counter -6.
Cn1cc(/C=C/c2cc[n+](C)cc2)c2cc(Cl)ccc21 was read as TPT1 inhibitor 60*, CSN deneddyl inh 0, HNF4A DNA FP 93, TPT1 inh confirm 68* and RNase T1 counter 70*.
`O=C(N/N=C/c1sc(N2CCOCC2)nc1-c1ccccc1)c1cccc(S(=O)(=O)N2CCOCC2)c1` gave TPT1 inhibitor 60*, CSN deneddyl inh 21, HNF4A DNA FP 25, TPT1 inh confirm 60* and RNase T1 counter 69*.
Cn1cnnc1SCC(=O)c1cc2ccccc2o1 was read as TPT1 inhibitor 4, CSN deneddyl inh 4, Rpn11 inh 2 and HNF4A DNA FP 5.
For Cn1cc(/C=C/c2cc[n+](C)cc2)c2cc(F)ccc21 the results were TPT1 inhibitor 40*, CSN deneddyl inh -74, HNF4A DNA FP 20, TPT1 inh confirm 49* and RNase T1 counter 56*.
CSc1ccc(CN2CCN(C(=O)CC(C)C)CC2)cc1 was read as TPT1 inhibitor 26*, CSN deneddyl inh 1, Rpn11 inh 0, HNF4A DNA FP -4, TPT1 inh confirm 7 and RNase T1 counter 12.
For CCc1nc2ccccc2n1CCc1ccccc1 the results were TPT1 inhibitor -2, CSN deneddyl inh 4, Rpn11 inh -2 and HNF4A DNA FP 0.
For O=C(NCc1ccc(Cl)c(Cl)c1)C1CCCC1 the results were TPT1 inhibitor 1, CSN deneddyl inh 1, Rpn11 inh -1 and HNF4A DNA FP -1.
Screening CC1=[N+](CC(=O)c2ccccc2)CCn2cccc21 returned TPT1 inhibitor 49*, CSN deneddyl inh -12, Rpn11 inh 7, HNF4A DNA FP 2, TPT1 inh confirm -2 and RNase T1 counter 1.
For O=C(N/N=C/c1sc2ccccc2c1O)c1ccccc1 the results were TPT1 inhibitor 135*, CSN deneddyl inh 103, HNF4A DNA FP 134, TPT1 inh confirm 135* and RNase T1 counter 128*.
CCC(C)Oc1ccc(/C=C/c2[nH]c(=O)[nH]c(=O)c2[N+](=O)[O-])cc1OC (centres undefined) was read as TPT1 inhibitor 5, CSN deneddyl inh 6, Rpn11 inh 2 and HNF4A DNA FP -3.
NC(CCCCc1ccccc1)c1cccc2ccccc12 (centres undefined) was read as TPT1 inhibitor -2.
`C[C@H](CO)N1C[C@H](C)[C@@H](CN(C)C(=O)c2ccc3ccn(C)c3c2)OCc2cn(nn2)CCCC1=O` gave CSN deneddyl inh -2, Rpn11 inh -10 and HNF4A DNA FP 0.
N#C/C(=C\c1ccc(O)c(O)c1)C(=O)Nc1cccc2ncccc12 was read as TPT1 inhibitor 24*, CSN deneddyl inh -43, Rpn11 inh 14, HNF4A DNA FP -30, TPT1 inh confirm 18 and RNase T1 counter 27*.
`Cc1ccc(NC(=O)CSc2nc(=O)n(CCCN3CCOCC3)c3c2CCCC3)cc1` gave TPT1 inhibitor 0, CSN deneddyl inh 3, Rpn11 inh -5 and HNF4A DNA FP 1.
For Clc1ccc(C2=NCCN2)cc1 the results were TPT1 inhibitor 3, CSN deneddyl inh 0, Rpn11 inh 6 and HNF4A DNA FP -8.
